Assay results as given in ChEMBL document CHEMBL4387722.

Experiments:
[1] = biological target: T1, Phosphotyrosine protein phosphatase (Mycobacterium tuberculosis, UniProt A0A045ISB3); assay: Inhibition of Mycobacterium tuberculosis His-tagged PtpB expressed in Escherichia coli Rosetta 2 (DE3) using pNPP as substrate after 30 mins by spectrophotometric method
T1 sequence (A0A045ISB3 whole entry): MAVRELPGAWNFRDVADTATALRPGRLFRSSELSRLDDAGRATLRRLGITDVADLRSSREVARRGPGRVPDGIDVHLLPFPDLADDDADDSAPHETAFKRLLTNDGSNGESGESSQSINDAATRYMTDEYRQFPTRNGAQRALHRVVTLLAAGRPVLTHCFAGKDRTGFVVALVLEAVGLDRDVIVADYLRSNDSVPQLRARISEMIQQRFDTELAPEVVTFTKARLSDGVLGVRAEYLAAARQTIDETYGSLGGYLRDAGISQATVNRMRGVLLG

[2] = biological target: T2, Tyrosine-protein phosphatase non-receptor type 1 (Homo sapiens, UniProt P18031); assay: Inhibition of human PTPN1 expressed in Escherichia coli Rosetta 2 (DE3) using pNPP as substrate after 45 mins by spectrophotometric method
T2 sequence (P18031 whole entry): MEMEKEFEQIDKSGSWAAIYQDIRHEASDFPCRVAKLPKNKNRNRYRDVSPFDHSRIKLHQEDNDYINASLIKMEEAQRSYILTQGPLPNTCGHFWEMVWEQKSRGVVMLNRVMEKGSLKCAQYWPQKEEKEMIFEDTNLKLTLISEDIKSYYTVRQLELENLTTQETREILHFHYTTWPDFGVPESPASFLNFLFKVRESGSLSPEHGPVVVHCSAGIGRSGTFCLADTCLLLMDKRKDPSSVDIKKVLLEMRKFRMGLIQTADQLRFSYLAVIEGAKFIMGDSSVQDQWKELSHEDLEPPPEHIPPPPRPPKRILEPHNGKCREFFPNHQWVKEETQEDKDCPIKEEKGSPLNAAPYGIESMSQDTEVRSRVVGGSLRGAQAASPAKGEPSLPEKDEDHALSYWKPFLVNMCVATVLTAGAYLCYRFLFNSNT

[3] = biological target: T3, Tyrosine-protein phosphatase non-receptor type 2 (Homo sapiens, UniProt P17706); assay: Inhibition of human PTPN2 expressed in Escherichia coli Rosetta 2 (DE3) using pNPP as substrate after 45 mins by spectrophotometric method
T3 sequence (P17706 whole entry): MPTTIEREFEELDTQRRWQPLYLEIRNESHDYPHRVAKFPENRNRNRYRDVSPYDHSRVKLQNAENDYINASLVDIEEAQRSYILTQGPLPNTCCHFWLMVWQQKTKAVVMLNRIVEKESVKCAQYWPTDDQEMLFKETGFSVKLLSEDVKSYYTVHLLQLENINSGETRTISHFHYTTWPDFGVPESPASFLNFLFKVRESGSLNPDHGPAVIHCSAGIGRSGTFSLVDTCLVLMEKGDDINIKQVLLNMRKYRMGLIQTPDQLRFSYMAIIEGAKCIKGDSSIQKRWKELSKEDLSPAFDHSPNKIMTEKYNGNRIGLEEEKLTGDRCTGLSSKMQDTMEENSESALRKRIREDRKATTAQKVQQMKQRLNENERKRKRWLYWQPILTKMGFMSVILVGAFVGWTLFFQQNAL

[4] = biological target: T4, Tyrosine-protein phosphatase non-receptor type 5 (Homo sapiens, UniProt P54829); assay: Inhibition of human PTPN5 expressed in Escherichia coli Rosetta 2 (DE3) using pNPP as substrate after 45 mins by spectrophotometric method
T4 sequence (P54829 whole entry): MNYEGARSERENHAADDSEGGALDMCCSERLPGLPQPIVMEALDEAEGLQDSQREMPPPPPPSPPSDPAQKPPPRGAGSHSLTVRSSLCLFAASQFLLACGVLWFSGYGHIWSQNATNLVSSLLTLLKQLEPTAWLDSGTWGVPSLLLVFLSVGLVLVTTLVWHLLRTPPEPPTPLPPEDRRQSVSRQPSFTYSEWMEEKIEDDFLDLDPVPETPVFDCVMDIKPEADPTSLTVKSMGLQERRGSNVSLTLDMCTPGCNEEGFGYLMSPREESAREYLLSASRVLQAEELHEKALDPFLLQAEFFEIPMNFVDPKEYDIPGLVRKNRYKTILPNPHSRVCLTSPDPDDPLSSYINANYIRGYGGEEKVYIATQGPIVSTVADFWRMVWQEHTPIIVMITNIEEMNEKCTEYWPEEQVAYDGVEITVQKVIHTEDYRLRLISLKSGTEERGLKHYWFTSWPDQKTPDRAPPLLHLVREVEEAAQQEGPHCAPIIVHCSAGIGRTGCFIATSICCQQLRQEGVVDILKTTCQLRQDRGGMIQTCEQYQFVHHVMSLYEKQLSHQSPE

[5] = test system: Mycobacterium tuberculosis; assay: Antitubercular activity against Mycobacterium tuberculosis H37Rv after 5 days at 200 uM relative to control; format: functional; conditions: 120 h
Method in brief: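 M. tuberculosis grown in liquid culture with compound at a fixed 200 μM for 5 days. Growth inhibition expressed as percent of control.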

[6] = test system: Mycobacterium tuberculosis; assay: Antitubercular activity against Mycobacterium tuberculosis H37Rv after 5 days; format: functional, organism-based; conditions: 120 h
[7] = Inhibition of refolded rhodanese (unknown origin) preincubated with Escherichia coli GroEL/GroES for 60 mins by measuring rhodanese enzyme activity followed by compound addition by Fe(SCN)3 dye based spectrometric analysis; parameters: species or system Homo sapiens
[8] = biological target: T5, Malate dehydrogenase, mitochondrial (Sus scrofa, UniProt P00346); assay: Inhibition of refolded pig heart mitochondrial MDH preincubated with Escherichia coli GroEL/GroES for 45 mins using sodium mesoxalate as substrate followed by compound addition and measured after 20 to 30 mins by spectrometric analysis
T5 sequence (P00346 whole entry): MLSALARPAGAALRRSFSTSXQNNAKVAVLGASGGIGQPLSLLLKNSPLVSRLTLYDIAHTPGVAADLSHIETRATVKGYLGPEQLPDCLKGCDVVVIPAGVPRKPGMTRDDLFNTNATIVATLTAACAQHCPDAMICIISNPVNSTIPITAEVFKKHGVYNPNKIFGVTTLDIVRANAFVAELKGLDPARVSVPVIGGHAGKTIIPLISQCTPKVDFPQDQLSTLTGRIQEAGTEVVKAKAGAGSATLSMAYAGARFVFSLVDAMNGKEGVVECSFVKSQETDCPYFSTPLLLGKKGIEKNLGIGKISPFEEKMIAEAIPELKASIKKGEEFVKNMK

E. coli GroEL/ES [9] = biological target: T6, E. coli GroEL/ES (Escherichia coli, UniProt P0A6F5); assay: Inhibition of Escherichia coli GroEL expressed in Escherichia coli DH5alpha/Escherichia coli GroES expressed in Escherichia coli BL21 (DE3) assessed as reduction in GroEL/GroES-mediated denatured rhodanese refolding by measuring rhodanese enzyme activity after 45 mins by Fe(SCN)3 dye based spectrometric analysis
E. coli GroEL/ES [10] = biological target: T6, E. coli GroEL/ES; assay: Inhibition of Escherichia coli GroEL expressed in Escherichia coliDH5alpha/Escherichia coli GroES expressed in Escherichia coli BL21 (DE3) assessed as reduction in GroEL/GroES-mediated denatured pig heart mitochondrial MDH refolding by measuring MDH enzyme activity using sodium mesoxalate as substrate after 20 to 40 mins by spectrometric analysis
HSP60/HSP10 = HSP60/HSP10 (Homo sapiens, UniProt P10809); assay: Inhibition of human HSP60 expressed in Escherichia coli Rosetta 2(DE3)/human HSP10 expressed in Escherichia coli Rosetta 2(DE3) pLysS cells assessed as reduction in HSP60/HSP10-mediated denatured pig heart mitochondrial MDH refolding by measuring MDH enzyme activity using sodium mesoxalate as substrate after 40 to 60 mins by spectrometric analysis
[11] = Cytotoxicity against human THLE3 cells assessed as reduction in cell viability after 48 hrs by Alamar blue assay; format: cell-based
Method in brief: (§1)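 Alamar Blue viability read-out. Human liver (THLE-3) and kidney (HEK 293) cells incubated with compound for 48 h. Tested in dose-response to derive CC50.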

[12] = Cytotoxicity against human HEK293 cells assessed as reduction in cell viability after 48 hrs by Alamar blue assay; format: cell-based; method in brief: as §1

HSP60/HSP10, sequence (P10809 whole entry): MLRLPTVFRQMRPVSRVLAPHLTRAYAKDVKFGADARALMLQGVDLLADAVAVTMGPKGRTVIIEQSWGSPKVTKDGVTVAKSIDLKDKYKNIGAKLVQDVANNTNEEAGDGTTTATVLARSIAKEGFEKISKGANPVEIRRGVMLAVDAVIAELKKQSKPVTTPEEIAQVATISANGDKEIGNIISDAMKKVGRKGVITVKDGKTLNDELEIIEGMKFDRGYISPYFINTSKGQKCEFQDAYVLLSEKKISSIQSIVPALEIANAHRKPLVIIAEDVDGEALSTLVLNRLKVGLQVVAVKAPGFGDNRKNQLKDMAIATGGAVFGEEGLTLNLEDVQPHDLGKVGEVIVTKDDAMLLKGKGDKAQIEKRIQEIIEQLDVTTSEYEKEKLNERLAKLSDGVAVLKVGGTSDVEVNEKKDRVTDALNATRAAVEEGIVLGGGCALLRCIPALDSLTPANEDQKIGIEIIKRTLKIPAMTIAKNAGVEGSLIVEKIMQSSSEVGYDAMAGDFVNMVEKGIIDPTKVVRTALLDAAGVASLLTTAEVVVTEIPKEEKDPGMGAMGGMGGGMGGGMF
HSP60/HSP10, sequence (P61604 whole entry, further chain): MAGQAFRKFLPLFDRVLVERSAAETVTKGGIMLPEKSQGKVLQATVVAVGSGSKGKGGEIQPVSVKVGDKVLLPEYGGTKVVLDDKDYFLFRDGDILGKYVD
T6 sequence (P0A6F5 whole entry, looked up): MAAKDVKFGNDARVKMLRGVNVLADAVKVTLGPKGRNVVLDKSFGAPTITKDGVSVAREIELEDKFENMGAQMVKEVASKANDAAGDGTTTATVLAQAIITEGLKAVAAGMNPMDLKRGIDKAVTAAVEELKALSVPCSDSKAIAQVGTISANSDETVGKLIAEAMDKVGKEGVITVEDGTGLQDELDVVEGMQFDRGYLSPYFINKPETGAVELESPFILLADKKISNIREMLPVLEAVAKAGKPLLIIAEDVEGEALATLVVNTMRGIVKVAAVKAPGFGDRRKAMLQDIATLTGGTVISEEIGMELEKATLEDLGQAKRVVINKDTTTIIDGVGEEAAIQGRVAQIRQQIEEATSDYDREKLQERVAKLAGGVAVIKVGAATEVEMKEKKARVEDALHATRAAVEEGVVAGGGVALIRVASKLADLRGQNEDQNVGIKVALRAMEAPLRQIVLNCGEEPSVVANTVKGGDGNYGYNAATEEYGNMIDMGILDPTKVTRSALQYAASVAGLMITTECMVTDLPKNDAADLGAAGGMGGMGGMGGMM

Row | Compound | IC50 [1] [µM] | IC50 [2] [µM] | IC50 [3] [µM] | IC50 [4] [µM] | inhibition at 200 µM [5] [%] | EC50 [6] [µM] | IC50 [7] [µM] | IC50 [8] [µM] | IC50 (E. coli GroEL/ES [9]) [µM] | IC50 (E. coli GroEL/ES [10]) [µM] | IC50 (HSP60/HSP10) [µM] | CC50 at 48 h [11] [µM] | CC50 at 48 h [12] [µM]
1 | O=S(=O)(Nc1ccc(-c2nc3ccccc3o2)cc1)c1cccs1 | 48 | > 100 | > 100 | 93 | 68 | > 200 | > 100 | > 63 | 239 | > 100 | 63 | 98 | > 100
2 | Cc1ccccc1S(=O)(=O)Nc1ccc2oc(-c3ccccc3)nc2c1 | 59 | 41 | 29 | 30 | 61 | 197 | > 100 | > 63 | 127 | > 100 | > 100 | 35 | 57
3 | O=S(=O)(Nc1ccc2oc(-c3ccccc3)nc2c1)c1ccccc1 | 87 | 77 | 64 | 42 | 76 | 105 | > 100 | > 63 | 190 | > 100 | > 100 | 33 | 46
4 | O=S(=O)(Nc1ccc(-c2nc3ccccc3o2)cc1)c1cccc(C(F)(F)F)c1 | 49 | 44 | 48 | 40 | 50 | > 200 | > 100 | > 63 | 170 | 53 | 57 | 82 | > 100
5 | O=S(=O)(Nc1ccc(-c2nc3ccccc3o2)cc1)c1ccccc1 | 80 | 65 | 66 | 51 | 71 | 179 | > 100 | > 63 | 217 | 94 | > 100 | 96 | > 100
6 | CCc1ccc(S(=O)(=O)Nc2ccc3oc(-c4ccccc4)nc3c2)cc1 | 67 | 57 | 55 | 42 | 87 | 148 | > 100 | > 63 | 237 | > 100 | > 100 | 63 | 81
7 | O=S(=O)(Nc1ccc2oc(-c3ccccc3)nc2c1)c1cccs1 | 81 | > 100 | 88 | 85 | 68 | > 200 | > 100 | > 63 | 214 | > 100 | 90 | 35 | 97
